Series [1] concerns BT-20. The experiment in a line: Antiproliferative activity against human BT20 cells assessed as after 48 hrs by […]. The series is classed as functional, cell-based. Conditions: BT-20, 48 h. In a few lines: (§1)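 BT-20 cells, 5,000/well, grown 24 h at 37 °C, 5% CO2 before treatment with a range of concentrations or 1% DMSO for 48 h. Cell number by WST-8 tetrazolium absorbance at 450 nm after 3 h, versus an initial plate read at time of dosing. Four wells per experiment, three independent experiments. IC50 fitted from 48 h mean cell numbers. MIC is significant reduction versus control (t-test).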

Series [2] can be described thus: Therapeutic index, ratio of MLC for humanBT20 cells to MIC for BT20 cells. The series is classed as cell-based, BT-20. Conditions: human, read-out: TI.
For series [3], the system named is BT-20. The experiment in a line: Antiproliferative activity against human BT20 cells assessed as reduction in cell number after 48 hrs by […] assay. The series is classed as functional. Particulars: for MIC: Homo sapiens, 48 h. In a few lines:
as §1

Another series relates to MDCK. The experiment in a line: Antimigratory activity against MDCK cells assessed as mean rate of migration by wound closure assay. The series is classed as functional, cell-based. Conditions: Canis lupus familiaris. In a few lines: (§2)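 Screening scratch-wound assay on confluent monolayers in 24-well plates. Medium changed to fresh medium with 100 µM compound or 1% DMSO; wounds of 0.5–1.0 mm2 scraped with a micropipet tip 30 min later. Scored closed/open by inverted microscopy every 12 h for 72 h; antimigratory if wound remained open after DMSO controls closed. Trypan blue exclusion at end. Culture at 37 °C, 5% CO2.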

In a further series the test system is MDA-MB-435. The series can be described thus: Antimigratory activity against human MDA-MB-435 cells assessed as mean rate of migration by wound closure assay. The series is classed as functional, cell-based. In a few lines:
as §2

The subject of a further series is T47D. The series can be described thus: Antimigratory activity against human T47D cells assessed as mean rate of migration by wound closure assay. The series is classed as functional, cell-based. Summed up: as §2
The test system of series [4] is BT-20. The series can be described thus: Antimigratory activity against human BT20 cells assessed as mean rate of migration after 48 hrs by wound closure assay. The series is classed as functional. Summed up:
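Kinetic wound-closure assay in confluent BT-20 monolayers grown in MEM with 10% FBS, wounded 30 min after addition of a range of concentrations or DMSO. Wound area measured from digital images at 3–72 h post-wounding.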

The test system of series [5] is BT-20. The series can be described thus: Activity against human BT20 cells by trypan blue exclusion assay.

In brackets after ≈: the same amount, converted by molar mass. Activity calls are given as the source filed them. The calls are words filed in the database; no cut-off is given here.

As to `CCCCCCCCO[C@H]1O[C@H](CO)[C@@H](O)[C@H](OCc2ccccc2)[C@H]1OCc1ccccc1`, the IC50 with BT-20 [1] is 52.9 µM. Also, the selectivity ratio in series [2] stood at 3. Also, in the series with BT-20 [3], the MLC came to 75 µM (≈ 35.4 µg/mL) and the MIC worked out at 25 µM (≈ 11.8 µg/mL).

For `CCCCCCCCO[C@@H]1O[C@@H]2COC(c3ccccc3)O[C@H]2[C@H](O)[C@H]1O` (stereo partly specified), the IC50 in the series with BT-20 [1] was 72.1 µM. In the series with MDCK, the result was Active. Besides, in the series with MDA-MB-435, the outcome was Active. Moreover, the selectivity ratio in series [2] stood at 6. Besides, in the series on BT-20 [3], the MLC is 300 µM (≈ 114 µg/mL) and the MIC amounted to 50 µM (≈ 19 µg/mL). In addition, in the series on T47D, the result was inactive.

Take `CCCCCCCCO[C@H]1O[C@@H]2COC(c3ccccc3)O[C@H]2[C@H](O)[C@H]1O` (stereo partly specified): the IC50 in the series with BT-20 [1] worked out at 47.1 µM. Besides, in the series with MDCK, the outcome was Active. For the same compound, the outcome in the series on MDA-MB-435 was Active. Besides, the selectivity ratio in series [2] worked out at 7.5. Further, in the series on BT-20 [3], the MLC amounted to 75 µM (≈ 28.5 µg/mL) and the MIC is 10 µM (≈ 3.8 µg/mL). Also, the outcome in the series on T47D was inactive.

On to `CCCCCCCCO[C@H]1O[C@@H]2COC(=O)CC[C@H]3O[C@@H]3CCC(=O)O[C@H]2[C@H](O)[C@H]1O`, for which, in the series on BT-20 [1], the IC50 came to 107 µM. Also, the result in the series with MDCK and in the series on MDA-MB-435 was Active. The selectivity ratio in series [2] was over 6. In addition, the MIC in the series on BT-20 [4] and in the series on BT-20 [3] was 50 µM (≈ 22.2 µg/mL) each time. The MLC in the series with BT-20 [3] was over 300 µM; with BT-20 [5], 125 µM (≈ 55.6 µg/mL). The outcome with T47D was inactive.

With `CCCCCCCCO[C@@H]1O[C@H](CO)[C@@H](O)[C@H](OCc2ccccc2)[C@H]1OCc1ccccc1`, the IC50 in the series with BT-20 [1] worked out at 61.1 µM. In addition, in series [2], the selectivity ratio amounted to 4. Besides, in the series with BT-20 [3], the MLC was determined as 100 µM (≈ 47.3 µg/mL) and the MIC amounted to 25 µM (≈ 11.8 µg/mL).

As to `CCCCCCCCO[C@H]1O[C@@H]2COC(=O)CC/C=C/CCC(=O)O[C@H]2[C@H](OC)[C@H]1OC`, the IC50 with BT-20 [1] was determined as 91.4 µM. The outcome with MDCK and with MDA-MB-435 was Active. Also, in series [2], the selectivity ratio was 6. Besides, the MIC worked out at 75 µM (≈ 34.2 µg/mL) with BT-20 [4] and 50 µM (≈ 22.8 µg/mL) in the series on BT-20 [3]. The MLC was found to be 300 µM (≈ 137 µg/mL) in the series on BT-20 [3] and 125 µM (≈ 57.1 µg/mL) in the series with BT-20 [5]. Besides, the outcome with T47D was inactive.

As to `CCCCCCCCO[C@H]1O[C@@H]2COC(=O)CC/C=C/CCC(=O)O[C@H]2[C@H](OCc2ccccc2)[C@H]1OCc1ccccc1`, the IC50 in the series with BT-20 [1] was found to be 85.1 µM. For the same compound, the outcome in the series on MDCK was Active. Moreover, the result in the series on MDA-MB-435 was Active. For the same compound, in series [2], the selectivity ratio is 30. Further, in the series with BT-20 [3], the MLC stood at 300 µM (≈ 183 µg/mL) and the MIC came to 10 µM (≈ 6.09 µg/mL). The result with T47D was inactive.

Consider `CCCCCCCCO[C@H]1O[C@@H]2COC(=O)CCCCCCC(=O)O[C@H]2[C@H](O)[C@H]1O`, for which the IC50 with BT-20 [1] was 38.1 µM. Moreover, the result in the series with MDCK and in the series with MDA-MB-435 was Active. Moreover, the selectivity ratio in series [2] turned out to be 5. For the same compound, the MIC in the series on BT-20 [4] was 50 µM (≈ 21.5 µg/mL); in the series with BT-20 [3], 10 µM (≈ 4.31 µg/mL). In addition, the MLC in the series on BT-20 [3] turned out to be 50 µM (≈ 21.5 µg/mL); in the series with BT-20 [5], 75 µM (≈ 32.3 µg/mL). The result in the series with T47D was inactive.

Usually IC50 stands for the point on the concentration scale where inhibition reaches its midpoint. As a reminder, the MIC is the lowest concentration found to suppress growth.

The record behind these values is ChEMBL document CHEMBL1221356, “Synthesis and evaluation of antimigratory and antiproliferative activities of lipid-linked [13]-macro-dilactones” (Bioorg Med Chem Lett, 2010).
